Consider 10 compounds from ChEMBL document CHEMBL1143805, “Synthesis and antimicrobial activities of some novel 1,2,4-triazolo[3,4-b]-1,3,4-thiadiazoles and 1,2,4-triazolo[3,4-b]-1,3,4-thiadiazines carrying thioalkyl and sulphonyl phenoxy moieties” (2007).

Values after ≈ are worked out from the molar mass of the structure shown.

In one test the test system is Aspergillus fumigatus. The experiment in a line: Antifungal activity against Aspergillus fumigatus NCIM 902. It counts as functional. The following applies: for MIC: Aspergillus fumigatus, NCIM 902.
For a further test, the system named is Staphylococcus aureus. The experiment in a line: Antibacterial activity against Staphylococcus aureus ATCC 25923. The test is classed as functional. The following applies: for MIC: Staphylococcus aureus, ATCC 25923. Put shortly:
(§1)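 MIC by serial dilution in Mueller-Hinton broth tubes, pH adjusted to 5.0 with phosphate buffer. A standardized bacterial suspension was inoculated and incubated 16-18 h at 37 °C, and MIC was read as the lowest concentration with no visible growth. Zones were also measured in agar wells on seeded plates, with compounds in DMSO and a DMSO control, triplicate plates, 37 °C for 3-4 days.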

For another test, the system named is Escherichia coli. The experiment in a line: Antibacterial activity against Escherichia coli ATCC 25922. The test is classed as functional. The settings on record: for MIC: Escherichia coli, ATCC 25922. Put shortly:
as §1

A further test concerns Pseudomonas aeruginosa. The experiment in a line: Antibacterial activity against Pseudomonas aeruginosa ATCC 27853. The test is classed as functional. The settings on record: for MIC: Pseudomonas aeruginosa, ATCC 27853. Put shortly:
as §1

For the next test, the system named is Klebsiella pneumoniae. The experiment in a line: Antibacterial activity against Klebsiella pneumoniae. It counts as functional. The settings on record: for MIC: Klebsiella pneumoniae. Put shortly: as §1
For the next test, the system named is Trichophyton benhamiae. The experiment in a line: Antifungal activity against Trichophyton mentagrophytes. It counts as functional, Arthroderma benhamiae. The settings on record: for MIC: Trichophyton benhamiae. Put shortly:
(§2)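 Agar-well diffusion on Sabouraud agar at pH 5.7. Plates were lawned with a saline spore suspension (one loopful in 3 ml), decanted and dried 1 h at 37 °C. Compounds in DMSO went into punched wells, with a DMSO solvent control. Plates were run in triplicate and kept at 37 °C for 3-4 days, with inhibition-zone diameter as read-out.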

The next test relates to Aspergillus flavus. The experiment in a line: Antifungal activity against Aspergillus flavus NCIM 524. The test is classed as functional. The following applies: for MIC: Aspergillus flavus, NCIM 524. Put shortly:
as §2

The next test has as its system Talaromyces marneffei. The experiment in a line: Antifungal activity against Penicillium marneffei. The test is classed as functional. The following applies: for MIC: Talaromyces marneffei. Put shortly: as §2

Take `CCSc1ccc(OCc2nnc3n2N=C(c2ccc(Cl)cc2Cl)CS3)cc1`: the “inhibition zone (IZ)” value with Aspergillus fumigatus, in the test on Staphylococcus aureus, in the test on Escherichia coli, in the test with Pseudomonas aeruginosa, with Klebsiella pneumoniae and in the test with Trichophyton benhamiae was under 10 mm throughout. Besides, the “inhibition zone (IZ)” value in the test with Aspergillus flavus and with Talaromyces marneffei was under 10 mm each time. Moreover, the MIC with Aspergillus fumigatus, in the test on Staphylococcus aureus, against Escherichia coli, against Pseudomonas aeruginosa, in the test on Klebsiella pneumoniae and with Trichophyton benhamiae was 25 µg/mL (≈ 55.4 µM) throughout. Further, the MIC in the test with Aspergillus flavus and in the test on Talaromyces marneffei was 25 µg/mL (≈ 55.4 µM) each time.

For the compound `CCSc1ccc(OCc2nnc3n2N=C(c2ccc(Cl)cc2)CS3)cc1`, the “inhibition zone (IZ)” value in the test on Aspergillus fumigatus, in the test on Staphylococcus aureus, in the test with Escherichia coli, in the test with Pseudomonas aeruginosa, in the test on Klebsiella pneumoniae and in the test with Trichophyton benhamiae was under 10 mm in each case. For the same compound, the “inhibition zone (IZ)” value with Aspergillus flavus and in the test on Talaromyces marneffei was under 10 mm in each case. The minimal inhibitory concentration (MIC) in the test with Aspergillus fumigatus, against Staphylococcus aureus, in the test on Escherichia coli, against Pseudomonas aeruginosa, against Klebsiella pneumoniae and against Trichophyton benhamiae was 25 µg/mL (≈ 60 µM) in each case. For the same compound, the MIC in the test on Aspergillus flavus and in the test with Talaromyces marneffei was 25 µg/mL (≈ 60 µM) each time.

As to `CCSc1ccc(OCc2nnc3sc(-c4ccccc4)nn23)cc1`, the “inhibition zone (IZ)” value in the test with Aspergillus fumigatus, in the test with Staphylococcus aureus, with Escherichia coli, in the test with Pseudomonas aeruginosa, with Klebsiella pneumoniae and in the test with Trichophyton benhamiae was 16 mm each time. In addition, the “inhibition zone (IZ)” value with Aspergillus flavus and with Talaromyces marneffei was 16 mm throughout. Also, the MIC against Aspergillus fumigatus, against Staphylococcus aureus, in the test with Escherichia coli, with Pseudomonas aeruginosa, in the test with Klebsiella pneumoniae and in the test with Trichophyton benhamiae was 6.25 µg/mL (≈ 17 µM) in each case. In addition, the MIC in the test on Aspergillus flavus and with Talaromyces marneffei was 6.25 µg/mL (≈ 17 µM) each time.

In the case of `CCSc1ccc(OCc2nnc3sc(-c4ccc(OC)cc4)nn23)cc1`, the “inhibition zone (IZ)” value in the test on Aspergillus fumigatus, with Staphylococcus aureus, in the test with Escherichia coli, in the test on Pseudomonas aeruginosa, in the test on Klebsiella pneumoniae and in the test with Trichophyton benhamiae was under 10 mm throughout. Besides, the “inhibition zone (IZ)” value in the test on Aspergillus flavus and in the test on Talaromyces marneffei was under 10 mm throughout. For the same compound, the minimal inhibitory concentration (MIC) in the test on Aspergillus fumigatus, with Staphylococcus aureus, in the test on Escherichia coli, with Pseudomonas aeruginosa, against Klebsiella pneumoniae and with Trichophyton benhamiae was 25 µg/mL (≈ 62.7 µM) in each case. Further, the MIC in the test with Aspergillus flavus and against Talaromyces marneffei was 25 µg/mL (≈ 62.7 µM) throughout.

Turning to `CSc1ccc(OCc2nnc3sc(-c4ccccc4Cl)nn23)cc1`, the “inhibition zone (IZ)” value in the test with Aspergillus fumigatus, in the test with Staphylococcus aureus, with Escherichia coli, in the test on Pseudomonas aeruginosa, with Klebsiella pneumoniae and in the test on Trichophyton benhamiae was under 10 mm in each case. Moreover, the “inhibition zone (IZ)” value in the test on Aspergillus flavus and with Talaromyces marneffei was under 10 mm each time. For the same compound, the MIC with Aspergillus fumigatus, with Staphylococcus aureus, against Escherichia coli, against Pseudomonas aeruginosa, with Klebsiella pneumoniae and against Trichophyton benhamiae was 25 µg/mL (≈ 64.3 µM) each time. Also, the MIC in the test on Aspergillus flavus and against Talaromyces marneffei was 25 µg/mL (≈ 64.3 µM) each time.

`CCSc1ccc(OCc2nnc3sc(-c4ccccc4O)nn23)cc1`: the “inhibition zone (IZ)” value in the test on Aspergillus fumigatus, with Staphylococcus aureus, in the test with Escherichia coli, in the test on Pseudomonas aeruginosa, with Klebsiella pneumoniae and with Trichophyton benhamiae was under 10 mm throughout. The “inhibition zone (IZ)” value in the test with Aspergillus flavus and in the test with Talaromyces marneffei was under 10 mm in each case. The MIC against Aspergillus fumigatus, against Staphylococcus aureus, against Escherichia coli, in the test with Pseudomonas aeruginosa, against Klebsiella pneumoniae and with Trichophyton benhamiae was 25 µg/mL (≈ 65 µM) throughout. Moreover, the MIC in the test on Aspergillus flavus and against Talaromyces marneffei was 25 µg/mL (≈ 65 µM) each time.

On to `CCSc1ccc(OCc2nnc3sc(-c4ccc(C)cc4)nn23)cc1`, for which the “inhibition zone (IZ)” value is recorded as under 10 mm with Aspergillus fumigatus; 16 mm in the test with Staphylococcus aureus; 16 mm with Escherichia coli; 16 mm in the test on Pseudomonas aeruginosa; 16 mm with Klebsiella pneumoniae; under 10 mm in the test with Trichophyton benhamiae. Besides, the “inhibition zone (IZ)” value in the test on Aspergillus flavus is recorded as under 10 mm; with Talaromyces marneffei, 16 mm. Also, the MIC is 25 µg/mL (≈ 65.4 µM) in the test on Aspergillus fumigatus; 6.25 µg/mL (≈ 16.3 µM) in the test on Staphylococcus aureus; 6.25 µg/mL (≈ 16.3 µM) against Escherichia coli; 6.25 µg/mL (≈ 16.3 µM) against Pseudomonas aeruginosa; 6.25 µg/mL (≈ 16.3 µM) in the test with Klebsiella pneumoniae; 25 µg/mL (≈ 65.4 µM) against Trichophyton benhamiae. The figures for the MIC against Aspergillus flavus and against Talaromyces marneffei were 25 µg/mL (≈ 65.4 µM) and 6.25 µg/mL (≈ 16.3 µM), respectively.

Regarding `CCSc1ccc(OCc2nnc3n2N=C(c2ccc(O)c(C(N)=O)c2)CS3)cc1`, the “inhibition zone (IZ)” value in the test with Aspergillus fumigatus, in the test on Staphylococcus aureus, with Escherichia coli, in the test on Pseudomonas aeruginosa, with Klebsiella pneumoniae and in the test on Trichophyton benhamiae was 16 mm throughout. In addition, the “inhibition zone (IZ)” value with Aspergillus flavus and with Talaromyces marneffei was 16 mm in each case. The MIC with Aspergillus fumigatus, against Staphylococcus aureus, against Escherichia coli, against Pseudomonas aeruginosa, against Klebsiella pneumoniae and with Trichophyton benhamiae was 6.25 µg/mL (≈ 14.2 µM) each time. Besides, the MIC in the test with Aspergillus flavus and with Talaromyces marneffei was 6.25 µg/mL (≈ 14.2 µM) throughout.

For `CS(=O)(=O)c1ccc(OCc2nnc3sc(-c4ccccc4Cl)nn23)cc1`, the “inhibition zone (IZ)” value in the test with Aspergillus fumigatus, in the test with Staphylococcus aureus, with Escherichia coli, in the test on Pseudomonas aeruginosa, with Klebsiella pneumoniae and with Trichophyton benhamiae was 11 mm each time. Further, the figures for the “inhibition zone (IZ)” value in the test with Aspergillus flavus and in the test with Talaromyces marneffei were 11 mm and under 10 mm, respectively. Moreover, the MIC in the test on Aspergillus fumigatus, against Staphylococcus aureus, in the test on Escherichia coli, in the test on Pseudomonas aeruginosa, with Klebsiella pneumoniae and in the test with Trichophyton benhamiae was 12.5 µg/mL (≈ 29.7 µM) throughout. Moreover, the values for the MIC against Aspergillus flavus and against Talaromyces marneffei were 12.5 µg/mL (≈ 29.7 µM) and 25 µg/mL (≈ 59.4 µM), respectively.

Consider `O=C(O)c1cn(C2CC2)c2cc(N3CCNCC3)c(F)cc2c1=O` [CIPROFLOXACIN], for which the “inhibition zone (IZ)” value with Staphylococcus aureus turned out to be 22 mm; in the test with Escherichia coli, 30 mm; in the test with Pseudomonas aeruginosa, 25 mm; in the test with Klebsiella pneumoniae it was 23 mm. The minimal inhibitory concentration (MIC) with Staphylococcus aureus was 1.56 µg/mL (≈ 4.71 µM); against Klebsiella pneumoniae it was 6.25 µg/mL (≈ 18.9 µM).

Broadly, the MIC is the lowest concentration found to suppress growth.
